We go through 16 compounds from PubChem BioAssay.

The nature of assay [1]: Her2 expression decrease, cell viability multiplex – SKBR3 breast tumor cells, AlphaScreen, ATP viability, primary screen (AID 461;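 active = Her2 level under about 52% in both replicate screens, with viability over 70% of control, limit read from the data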;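 for Her2 level: lower value means less Her2 protein in the cells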;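 for viability: percent of carrier control wells set as 100% viability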). The note with it: SKBR3 Her2 protein level, 18-24 h, measured here: SKBR3 viability, ATP luminescence, at 10 µM. (In general: Alpha assays give light when donor and acceptor beads are brought close together.)
Assay [2] concerns the target Receptor tyrosine-protein kinase erbB-2 (Homo sapiens) (UniProt P04626). The description is as above. The note with it: 18-24 h, at 10 µM, stronger effect = lower value.
Assay [3] in a line: reduced viability of SK-BR-3 breast cancer cells – cell-based, 24 h, human, pilot screen (AID 572).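 Note: compound exposure lasted between 18 and 24 h rather than exactly 24 h; 100% = carrier-treated control wells.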 The note with it: SK-BR-3 viability, CellTiter-Glo luminescence, at 10 µM, stronger effect = lower value.
Assay [4] is described as follows: HUVEC growth inhibition – cell-based, human, primary screen (AID 575;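 active = viability at or below 30% in both replicate assays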;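 note: 100% = median of untreated cell wells with 0.1% DMSO on each plate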). The note with it: HUVEC proliferation, CellTiter-Glo luminescence, 72 h; at 10 µM; stronger effect = lower value. In short, it runs like this:
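System: primary human umbilical vein endothelial cells; Quantity: 1250 endothelial cells in each well; Buffer or medium: supplemented EBM, 2% fetal bovine serum; Doses: one dose, 10 µM final, 0.1% DMSO; Incubation: 72 h compound incubation; Technique: ATP-based CellTiter-Glo luminescent read; Evaluation: percent of median DMSO-control luminescence; Controls: vehicle and MePR control wells.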
In general terms: In ATP-based viability assays light output follows the ATP content of the culture.

The nature of assay [5]: H69AR cell proliferation blockers – human, duplicate replicates, primary screen (AID 580;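 active = viability at or under a set limit in both replicates, limit being median viability minus 3 SD, cut at about 48% in these data, passing the limit was not always enough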;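 note: 100% = mean luminescence of untreated wells and 0% = no signal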). The note with it: H69AR lung tumor cells viability, ATP luminescence, 72 h; at 10 µM; stronger effect = lower value.
Assay [6] is described as follows: MRP1 drug-resistance reversers in H69AR cells – cell-based, doxorubicin co-treatment, pilot screen (AID 601;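 active = viability loss from added drug above about 55%, and viability with drug at most 40%, in both replicates, limit read from the data, passing the limit was not always enough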). The note with it: CellTiter-Glo, 72 h, at 10 µM; for differential viability (reversal): stronger effect = higher value.
A short description of assay [7]: yeast transport mutant growth inhibition pilot in 384-well plates, post-Golgi transport modulator project (AID 636; in the data active = inhibition above about 31%). The following applies: absorbance 615 nm, about 18 h, stronger effect = higher value.
The nature of assay [8]: growth suppression of yeast trafficking mutant, preliminary HTS, modulators of trafficking downstream of Golgi apparatus project, 1536-format plate, OD 615 nm (AID 637; in the data active = inhibition above about 30%). The following applies: yeast transport mutant growth, absorbance 615 nm, 18 h; stronger effect = higher value.
The mark [9] stands for this setting: H69AR cells + 2 uM doxorubicin, measured here: viability with 2 uM doxorubicin, stronger effect = lower value.
The mark [10] stands for this setting: H69AR cells, compound alone cytotoxicity.

For orientation: viability means a read-out of living cells in per cent, often relative to untreated cells. Usually inhibition stands for the relative decrease from the control value, in per cent.

The source made the active and inactive calls.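 Rule for the calls, unless noted: active = viability at or below 10% of carrier control in both of two separate runs; inconclusive = viability at or below 10% in only one of the two runs; inactive = the rest.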

Receptor tyrosine-protein kinase erbB-2 (Homo sapiens), sequence (P04626 whole entry, looked up): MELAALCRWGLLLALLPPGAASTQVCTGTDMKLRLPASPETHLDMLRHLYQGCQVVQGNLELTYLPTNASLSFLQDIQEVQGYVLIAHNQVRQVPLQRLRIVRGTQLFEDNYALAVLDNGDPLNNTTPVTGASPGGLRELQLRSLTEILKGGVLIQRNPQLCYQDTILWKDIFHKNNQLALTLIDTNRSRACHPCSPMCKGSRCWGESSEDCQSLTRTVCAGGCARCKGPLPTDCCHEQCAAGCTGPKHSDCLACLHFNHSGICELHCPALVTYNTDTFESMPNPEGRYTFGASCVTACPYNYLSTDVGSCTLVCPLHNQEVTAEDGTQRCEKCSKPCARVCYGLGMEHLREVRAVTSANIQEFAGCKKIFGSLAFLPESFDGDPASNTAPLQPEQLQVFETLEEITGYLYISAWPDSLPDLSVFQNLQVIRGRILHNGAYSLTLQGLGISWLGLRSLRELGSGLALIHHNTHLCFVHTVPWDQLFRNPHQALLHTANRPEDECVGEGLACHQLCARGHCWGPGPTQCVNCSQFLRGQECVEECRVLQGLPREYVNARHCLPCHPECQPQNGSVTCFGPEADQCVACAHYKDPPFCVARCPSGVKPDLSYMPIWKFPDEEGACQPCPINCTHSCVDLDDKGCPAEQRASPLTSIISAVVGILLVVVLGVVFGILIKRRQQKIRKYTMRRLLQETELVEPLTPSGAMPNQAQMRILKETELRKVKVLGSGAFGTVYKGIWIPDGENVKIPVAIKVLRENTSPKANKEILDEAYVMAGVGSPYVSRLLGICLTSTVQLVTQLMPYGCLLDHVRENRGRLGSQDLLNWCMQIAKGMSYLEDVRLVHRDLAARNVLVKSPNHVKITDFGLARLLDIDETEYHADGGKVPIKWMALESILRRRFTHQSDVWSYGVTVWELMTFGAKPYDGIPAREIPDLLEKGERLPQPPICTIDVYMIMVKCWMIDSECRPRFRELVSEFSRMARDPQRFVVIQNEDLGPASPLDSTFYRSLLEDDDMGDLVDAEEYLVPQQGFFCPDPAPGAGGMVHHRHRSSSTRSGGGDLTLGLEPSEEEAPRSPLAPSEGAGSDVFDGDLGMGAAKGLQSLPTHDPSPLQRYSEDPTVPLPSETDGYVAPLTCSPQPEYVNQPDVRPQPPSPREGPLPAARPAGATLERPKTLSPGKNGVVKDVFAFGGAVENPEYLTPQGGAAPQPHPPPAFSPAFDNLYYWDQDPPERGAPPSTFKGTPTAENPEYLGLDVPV

With `CCOc1cc2[nH]c(=O)n(CCCCC(=O)N3CCCCCC3)c(=O)c2cc1OCC`, the viability in assay [1] is 90%; in assay [3], 90% (inactive); in assay [4], 91.6% (inactive); in assay [5], 76.8% (inactive); in assay [6] (setting [9]) it was 74.4%; in assay [6] (setting [10]) it was 76.8%. In assay [2], the Her2 level is 87.5% (inactive). The differential viability (reversal) in assay [6] (H69AR cells + 2 uM doxorubicin) was 2.38% (inactive). Besides, the inhibition in assay [7] was -3.29% (inactive); in assay [8] it was -0.36% (inactive).

In the case of `Cc1csc2nc(CSc3nc4ccccc4o3)c(Br)n12`, the viability in assay [1] is 84.5%; in assay [3] it was 84.5% (inactive); in assay [4], 85.6% (inactive); in assay [5] it was 83% (inactive); in assay [6] (setting [9]), 79.8%; in assay [6] (setting [10]) it was 83%. Moreover, the Her2 level in assay [2] was 60% (inactive). Further, the differential viability (reversal) in assay [6] (H69AR cells + 2 uM doxorubicin) was 3.21% (inactive). Also, the results for the inhibition in assay [7] and in assay [8] were -3.87% (inactive) and 10.5% (inactive), respectively.

Regarding `O=C(CN1C(=O)NC2(CCCCCC2)C1=O)N1CCC(Cc2ccccc2)CC1`, the viability in assay [1] was 87%; in assay [3], 87% (inactive); in assay [4], 77.2% (inactive); in assay [5], 86.7% (inactive); in assay [6] (setting [9]), 90.9%; in assay [6] (setting [10]), 86.7%. Also, in assay [2], the Her2 level is 94.5% (inactive). For the same compound, the differential viability (reversal) in assay [6] (H69AR cells + 2 uM doxorubicin) was -4.21% (inactive). The inhibition in assay [7] was -5.33% (inactive); in assay [8] it was 2.46% (inactive).

Take `COc1ccc2c(CC(=O)Nc3ccc(OC)c(NS(=O)(=O)c4ccc(F)cc4)c3)coc2c1`: the viability in assay [1] is 88%; in assay [3], 88% (inactive); in assay [4], 70.2% (inactive); in assay [5] it was 86.3% (inactive); in assay [6] (setting [9]), 88.1%; in assay [6] (setting [10]) it was 86.3%. Moreover, the Her2 level in assay [2] is 85% (inactive). Besides, in assay [6] (H69AR cells + 2 uM doxorubicin), the differential viability (reversal) was -1.86% (inactive). For the same compound, the inhibition in assay [7] was -2.18% (inactive); in assay [8], -0.33% (inactive).

As to `O=C(O)C1CCCN1S(=O)(=O)c1ccc2ccccc2c1` (stereo not given), the viability is 106% in assay [1]; 106% (inactive) in assay [3]; 101% (inactive) in assay [4]; 95.6% (inactive) in assay [5]; 108% in assay [6] (setting [9]); 95.6% in assay [6] (setting [10]). Moreover, the Her2 level in assay [2] is 110% (inactive). For the same compound, the differential viability (reversal) in assay [6] (H69AR cells + 2 uM doxorubicin) is -12% (inactive). Moreover, the inhibition in assay [7] is 0.27% (inactive); in assay [8], 9.51% (inactive).

As to `O=C(NCC1COc2ccccc2O1)c1ccccc1` (stereo not given), the viability in assay [1] was 79%; in assay [3], 79% (inactive); in assay [4] it was 113% (inactive); in assay [5], 92.9% (inactive); in assay [6] (setting [9]), 90.4%; in assay [6] (setting [10]), 92.9%. Further, in assay [2], the Her2 level was 95% (inactive). Also, the differential viability (reversal) in assay [6] (H69AR cells + 2 uM doxorubicin) was 2.58% (inactive). Moreover, the figures for the inhibition in assay [7] and in assay [8] were -4.27% (inactive) and 0.33% (inactive), respectively.

With `COc1ccc(C2=NO[C@@H]3C(=O)N(c4ccc5c(c4)OCCO5)C(=O)[C@H]23)cc1OC`, the viability in assay [1] was 85%; in assay [3] it was 85% (inactive); in assay [4] it was 81.7% (inactive); in assay [5], 80.3% (inactive); in assay [6] (setting [9]) it was 87.1%; in assay [6] (setting [10]), 80.3%. For the same compound, the Her2 level in assay [2] is 112% (inactive). In assay [6] (H69AR cells + 2 uM doxorubicin), the differential viability (reversal) is -6.85% (inactive). Moreover, the inhibition is 2.34% (inactive) in assay [7] and -5.08% (inactive) in assay [8].

Take `CCc1nnc(NC(=O)C2CC(=O)N(Cc3ccco3)C2)s1` (stereo not given): the viability in assay [1] was 107%; in assay [3], 107% (inactive); in assay [4], 111% (inactive); in assay [5], 98.4% (inactive); in assay [6] (setting [9]), 94.4%; in assay [6] (setting [10]), 98.4%. Moreover, the Her2 level in assay [2] is 95% (inactive). Further, in assay [6] (H69AR cells + 2 uM doxorubicin), the differential viability (reversal) was 4% (inactive). For the same compound, the values for the inhibition in assay [7] and in assay [8] were -2.93% (inactive) and 2.1% (inactive), respectively.

Turning to `Cc1ccnc(NC(=O)CCC(=O)N(CC(=O)NC2CCCCC2)c2cccc(C)c2C)c1`, the viability in assay [1] was 92.5%; in assay [3], 92.5% (inactive); in assay [4], 92.1% (inactive); in assay [5] it was 86.7% (inactive); in assay [6] (setting [9]), 94.5%; in assay [6] (setting [10]), 86.7%. Besides, in assay [2], the Her2 level was 97.5% (inactive). In assay [6] (H69AR cells + 2 uM doxorubicin), the differential viability (reversal) is -7.79% (inactive). Moreover, the inhibition in assay [7] was 0% (inactive); in assay [8] it was 22.6% (inactive).

With `CC(=O)N1CCC(N(C(=O)Nc2ccc(C)c(C)c2)C2CCCC2)CC1`, the viability is 92% in assay [1]; 92% (inactive) in assay [3]; 90.4% (inactive) in assay [4]; 85.6% (inactive) in assay [5]; 89.1% in assay [6] (setting [9]); 85.6% in assay [6] (setting [10]). The Her2 level in assay [2] was 102% (inactive). In assay [6] (H69AR cells + 2 uM doxorubicin), the differential viability (reversal) was -3.42% (inactive). The inhibition was -1.54% (inactive) in assay [7] and -5.33% (inactive) in assay [8].

For the compound `Cc1ccc(S(=O)(=O)N2C(=O)CCC2C(=O)Nc2ccc3c(c2)OCCO3)cc1` (stereo not given), the viability in assay [1] is 109%; in assay [3], 109% (inactive); in assay [4] it was 93.6% (inactive); in assay [5] it was 89.7% (inactive); in assay [6] (setting [9]) it was 93.8%; in assay [6] (setting [10]), 89.7%. The Her2 level in assay [2] was 96.5% (inactive). Also, the differential viability (reversal) in assay [6] (H69AR cells + 2 uM doxorubicin) was -4.12% (inactive). The inhibition in assay [7] is -1.69% (inactive); in assay [8], -1.67% (inactive).

`CC(C)CCN1CC(C(=O)NCc2ccccc2)CC1=O` (stereo not given): the viability is 88.5% in assay [1]; 88.5% (inactive) in assay [3]; 88% (inactive) in assay [4]; 92.6% (inactive) in assay [5]; 91.2% in assay [6] (setting [9]); 92.6% in assay [6] (setting [10]). Also, the Her2 level in assay [2] was 87.5% (inactive). In addition, the differential viability (reversal) in assay [6] (H69AR cells + 2 uM doxorubicin) was 1.32% (inactive). For the same compound, the inhibition in assay [7] was 1.28% (inactive); in assay [8] it was -0.83% (inactive).

With `COC(=O)c1cccc(NC(=O)CSc2nnc(COc3ccc(C#N)cc3)n2-c2ccccc2)c1`, the viability is 92% in assay [1]; 92% (inactive) in assay [3]; 105% (inactive) in assay [4]; 87.8% (inactive) in assay [5]; 89.4% in assay [6] (setting [9]); 87.8% in assay [6] (setting [10]). Further, in assay [2], the Her2 level is 112% (inactive). Moreover, in assay [6] (H69AR cells + 2 uM doxorubicin), the differential viability (reversal) was -1.66% (inactive). The inhibition was 3.38% (inactive) in assay [7] and -3.02% (inactive) in assay [8].

For the compound `COC(=O)C1CCN(C(=O)NC(C)(C)C)CC1`, the viability is 110% in assay [1]; 110% (inactive) in assay [3]; 104% (inactive) in assay [4]; 105% (inactive) in assay [5]; 87.3% in assay [6] (setting [9]); 105% in assay [6] (setting [10]). Besides, the Her2 level in assay [2] is 83% (inactive). For the same compound, the differential viability (reversal) in assay [6] (H69AR cells + 2 uM doxorubicin) is 17.2% (inactive). Moreover, the inhibition in assay [7] is -5.27% (inactive); in assay [8], 8.73% (inactive).

With `CC(=O)c1ccc(NC2OC(C)C(O)C(O)C2O)cc1` (stereo not given), the viability in assay [1] is 121%; in assay [3], 121% (inactive); in assay [4], 100% (inactive); in assay [5], 91.3% (inactive); in assay [6] (setting [9]), 89.8%; in assay [6] (setting [10]), 91.3%. Moreover, the Her2 level in assay [2] is 112% (inactive). Further, the differential viability (reversal) in assay [6] (H69AR cells + 2 uM doxorubicin) is 1.54% (inactive). For the same compound, the inhibition is 2.24% (inactive) in assay [7] and -6.67% (inactive) in assay [8].

In the case of `Cc1ccc(SCCNS(=O)(=O)c2ccc(F)cc2)cc1`, the viability in assay [1] was 85%; in assay [3], 85% (inactive); in assay [4], 78.8% (inactive); in assay [5], 105% (inactive); in assay [6] (setting [9]), 91.1%; in assay [6] (setting [10]), 105%. Moreover, the Her2 level in assay [2] was 112% (inactive). The differential viability (reversal) in assay [6] (H69AR cells + 2 uM doxorubicin) is 13.5% (inactive). For the same compound, the inhibition in assay [7] was -6.8% (inactive); in assay [8] it was -2.42% (inactive).
